Screening data as filed in PubChem BioAssay.
This is one part of a sample in which hits are shown more often than they occur.
Calb FLC: C. albicans growth inhibition with fluconazole, primary screen, CaCi-2 strain, Alamar Blue fluorescence; C. albicans CaCi-2 (fluconazole-resistant clinical isolate) + fluconazole, 48 h; growth inhibition, % (concentration not given with the values); 300,000 compounds, 0.57% hits; AID 1979, 2009;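 active = growth inhibition above about 58% in most replicates, limit read from the data, passing the limit was not always enough; inconclusive = exactly half the replicates above a set limit; inactive = most replicates below a set limit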;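 also: all wells also contain fluconazole at 8 µg/ml as a sub-toxic cotreatment; 0% = median of DMSO wells and 100% = median of geldanamycin control wells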
Lmaj promast: Leishmania major promastigote growth inhibition, primary screen | inhibition, % at 10 µM | Leishmania major promastigotes, resazurin fluorescence viability | 200,000 compounds, 9% hits | AID 1063, 2008; in the data active = inhibition above about 50%;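 also: promastigotes grown with compound for 44 hours at 28 °C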
NALP1 inh: NALP1 inflammasome inhibitors in reconstituted yeast, colorimetric, S. cerevisiae, triplicate retest; S. cerevisiae NALP1/ASC/caspase-1 growth, X-gal OD620, 72 h; inhibition, % at 10 µM; 280,000 compounds, 0.61% hits; AID 2071, 2009; in the data active = inhibition mostly above about 24%, no sharp cut-off; inactive = mostly below about 32%
T cruzi inh: inhibitors of intracellular T. cruzi growth, primary screen, luminescence, NIH3T3 host cells. 300,000 compounds, 1.4% hits. inhibition, % (concentration not given with the values). T. cruzi beta-gal in NIH3T3, 90 h;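 active = mean inhibition across valid replicates above about 55%, limit read from the data; inconclusive = mean below that limit but half or more replicates reach it; inactive = mean below it, under half of replicates reach it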;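 also: signal also drops with host cell toxicity which is not excluded here; 0% = plate median of DMSO wells and 100% = zero luminescence signal; higher percent means less beta-gal luminescence so fewer parasites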
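System – NIH/3T3 host cells with β-galactosidase reporter T. cruzi · Doses – single 50 nL compound addition per well in DMSO · Reagent – 5000 T. cruzi trypomastigotes/well · Medium – Low-serum DMEM with 2% FBS · Timing – ≥90 h infection period, 3 h prior cell attachment · Evaluation – parasite load inhibition, % · Technique – GalScreen luminescence, 60 min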
NLRP3 yeast inh: NALP3 inflammasome inhibitors in reconstituted yeast, primary screen, luminescence, uHTS | Yeast reconstituted NLRP3/ASC/caspase-1, beta-gal luminescence, 24 h | inhibition, % at 10 µM | 330,000 compounds, 0.39% hits | AID 2825, 2010;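 active = inhibition of 50% or more; inactive = inhibition below 50%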;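 also: plate controls were induced DMSO wells for no effect and uninduced yeast grown without galactose for full effect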
PolyA inh: polyadenylation inhibitors in yeast reporter cells, primary screen, luminescence, S. cerevisiae; 300,000 compounds, 0.02% hits; AID 1875, 2009; activity score, % at 12 µM; S. cerevisiae SKY197-pL101 polyadenylation reporter, beta-gal luminescence; efflux-impaired pdr1/pdr3 knockout yeast; score 100 = 6 SD above DMSO;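 active = lowest replicate activity score at least 50, where 100 means six control SD above control mean; inconclusive = lowest score under 50 but half or more replicates reach 50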;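 also: yeast exposed to compound for 9 h at 30 °C; higher score means more reporter readthrough which indicates perturbed polyadenylation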
* hit, by the source's call; ? = inconclusive; / = not tested or not shown.

SMILES	Calb FLC	Lmaj promast	NALP1 inh	T cruzi inh	NLRP3 yeast inh	PolyA inh
COc1ccc(-c2nc(CN3CCCCC3c3cccnc3)c(C)o2)c(F)c1 (stereo not given)	3	2	-9	64*	8	21
CCN(Cc1ccccc1)S(=O)(=O)c1ccc(C(=O)Nc2nnc(-c3ccccc3OC)o2)cc1	83*	99*	10	62*	6	5
O=C1c2ccccc2C2(c3ccc(F)cc3)NCCN12 (stereo not given)	14	58*	-8	0	11	10
CCN(CC)S(=O)(=O)c1cccc(C(=O)Nc2cccc(C)c2)c1	-1	62*	-2	14	3	-6
Clc1ccc(-c2csc(N3CCC(c4ccccc4)C3)n2)cc1 (stereo not given)	-3	-4	4	-13	8	2
Cc1oc(-c2cccc(Cl)c2)nc1CS(=O)(=O)CC(=O)NCCN1CCOCC1	-5	/	-14	-5	-16	-12
Cc1ccc(NC(=O)c2cccc3c2-c2ccccc2C3=O)cc1C	4	2	3	-6	14	-14
Cc1ccc2cc(CN(CC3CCCO3)C(=S)NCc3ccco3)c(=O)[nH]c2c1 (stereo not given)	-2	26	10	10	4	4
CCc1cc(=O)oc2cc(C)cc(OC(C)C(=O)NCc3ccccn3)c12 (stereo not given)	0	/	12	-2	11	12
COc1cccc(/C=C(/C(=O)OCC(=O)NC2CCCC(C)C2C)c2ccccc2)c1 (stereo not given)	-1	96*	30	3	/	-20
C=CCN1CCc2c(cc(O)c(O)c2Br)[C@@H](c2ccccc2)C1	/	/	/	-5	9	-5
O=C(NCc1cccnc1)c1cccs1	-12	-5	12	2	-1	16
O=C(/C=C/c1cccs1)Nc1ccc(N2CCOCC2)c(S(=O)(=O)Nc2ccccc2Cl)c1	-3	99*	43	38	-4	-10
Cc1cccc(N=C2NC(=O)/C(=C/c3cccn3C)S2)c1	4	/	4	6	13	-8
CC(C)NCCCCOc1cccc(Br)c1	-22	99*	49	11	11	4
Cc1c(C(=O)NCCCN2CCOCC2)sc2nc(-c3ccc(F)cc3)cn12	-13	79*	10	-12	-2	1
CCOc1ccc(N2C(=O)CC(Sc3ncccn3)C2=O)cc1 (stereo not given)	5	2	-6	6	7	2
Oc1c(C(Nc2ccccn2)c2cccnc2)cc(Cl)c2cccnc12 (stereo not given)	-4	94*	22	55*	31	-32
CCC(=O)NC(c1ccccc1)c1nc2ccccc2[nH]1 (stereo not given)	9	18	25*	4	-2	1
Cc1ccc2[nH]c(=O)c(CN(CC3CCCO3)S(=O)(=O)c3c(C)ccc4nsnc34)cc2c1 (stereo not given)	-18	95*	12	1	-5	-19
CCOC(=O)CSc1nc2ccccc2c(=O)n1CC	6	0	32	6	13	-12
C=CCSc1nnc(NC(=O)c2cccc(S(=O)(=O)N(C)c3ccccc3)c2)s1	-13	63*	30	-13	2	4
COc1ccc2occ(C(C)=O)c2c1	-6	-4	10	-8	7	10
CC(=O)N1CCOCCOCCN(C(C)=O)CCOCCOCC1	102*	-7	-2	-30	-16	-7
Cc1oc2ccc(O)c(CN3CCOCC3)c2c1C(=O)c1ccc(Cl)cc1	4	52*	-14	0	19	3
SMILES	Calb FLC	Lmaj promast	NALP1 inh	T cruzi inh	NLRP3 yeast inh	PolyA inh
O=C(NCc1ccccc1)NC12CC3CC(CC(C3)C1)C2	-11	/	/	0	40	-1
O=C(NC1CCCCC1)c1ccc2c(c1)OCO2	-12	/	-8	-23	17	0
Cc1ccc(C)c(N2CCN(c3nnnn3-c3ccccc3)CC2)c1	-4	63*	14	22	17	-25
COc1cc(CN2CCNC(=O)C2CC(=O)N(C)Cc2cccnc2)cc(OC)c1 (stereo not given)	-5	-8	3	-6	5	3
O=C(NCCN1CCN(C(=O)c2cccc(Br)c2)CC1)C(=O)Nc1ccc(Br)cc1	23	/	10	25	23	6
CC(C)CNc1c(N)c(=O)oc2ccccc12	3	1	-3	-7	10	-13
N#CC1=C(N)Oc2cc3ccccc3cc2C1c1cccnc1 (stereo not given)	4	85*	3	0	-4	1
Fc1ccc(Cn2nnnc2CN2CCN(C3CCCCC3)CC2)cc1	-4	86*	28	4	8	8
COc1cc2c(cc1NC(=O)COC(=O)C(CCSC)NC(=O)c1ccccc1Cl)oc1ccccc12 (stereo not given)	13	67*	34	-2	28	-13
COc1ccc(C)cc1-n1nnnc1SCc1nc2ccccc2s1	23	83*	14	1	16	-16
O=C(/C=C/c1ccccc1)c1ccc2c(c1)OCCCCO2	-3	44	17	-21	25	10
Cc1ccc(C(=O)NCC(=O)OCC(=O)c2ccc3c(c2)OCCO3)cc1C	20	-1	4	-9	18	1
Cc1ccc2c(c1)N(CC(=O)NC1CCC(C)CC1)C(=O)c1cccnc1O2 (stereo not given)	-3	/	10	1	5	16
COC(=O)c1cc(CNC(=O)c2cccc(Cl)c2Cl)ccc1OC	-9	53*	32	3	3	-19
CC1C(=O)N(c2ccc(S(=O)(=O)N(C)C)cc2)C1(/C=C/c1ccccc1)C(=O)NC1CCCC1 (stereo not given)	39	54*	27	28	5	-4
CC(c1ccco1)N(C(=O)c1ccccc1NS(=O)(=O)c1cc([N+](=O)[O-])ccc1Cl)c1ccccn1 (stereo not given)	?	51*	25	-16	15	5
CC(=O)c1ccc(COC(=O)Cc2ccc([N+](=O)[O-])cc2)cc1	-3	/	-1	-10	15	-20
Cc1sc2nc(CSCC(=O)Nc3ccc(C(=O)N(C)C)cc3)[nH]c(=O)c2c1C	/	/	/	/	1	/
O=C(/C=C/c1ccc(F)cc1)NC(=S)NNC(=O)c1cnccn1	-3	/	/	?	28	-21
Cc1cc(N2CCN(C)CC2)n2cc(-c3ccc(F)cc3)nc2n1	-3	-1	30	6	-11	6
COc1ccc(/C=C/CN2CCC(CO)(Cc3ccccc3Cl)CC2)cc1	-4	96*	13	48	37	-10
CS(=O)(=O)N(CC(=O)NCCC1=CCCCC1)C1CCCCC1	-5	4	7	8	10	11
